Experimental data: ChEMBL document CHEMBL1126191, “New antiinflammatory agents. 2. 5-Phenyl-3H-imidazo[4,5-c][1,8]naphthyridin-4(5H)-ones: a new class of nonsteroidal antiinflammatory agents with potent activity like glucocorticoids” (J Med Chem, 1992)

Assays:
Mus musculus = assay: Acute lethal toxicity (peroral administration), determined by observing the mortality for 7 days after the administration in mouse; format: organism-based; settings: in vivo, po, 168 h
Procedure, shortened: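 Male dd mice of 20-25 g, three per group, given compound by mouth once. Mortality followed for 7 days, and the minimum lethal dose (MLD) was recorded in mg/kg po.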

Rattus norvegicus [1] = assay: Antiinflammatory effect in rat paw edema model following 50 mg/kg p.o. administration.; format: functional; settings: route oral
Rattus norvegicus [2] = assay: Antiinflammatory effect (oral administration) on rat paw edema model (reversed passive Arthus reaction-induced paw edema) at 10 mg/kg; format: functional
Procedure, shortened: (§1)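 Reversed passive Arthus: male Wistar rats (~150 g, n=5) were dosed orally with compound in 5% arabic gum. Paw volume was measured by plethysmograph before dosing and 2 h after antigen. % inhibition was calculated vs controls, and ED50 came from log-dose linear regression.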

Rattus norvegicus [3] = assay: Antiinflammatory effect (oral administration), on zymosan-induced rat paw edema at 25 mg/kg; format: functional
Procedure, shortened: (§2)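 Oral dosing in 5% arabic gum suspension to male Wistar rats (~150 g, n=5) 1 h before subplantar injection of 1% zymosan in saline into the hind paw. Paw volume was read by plethysmograph before dosing and 4 h after zymosan.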

Rattus norvegicus [4] = assay: Antiinflammatory effect (oral administration), on rat reversed passive Arthus reaction-induced paw edema at 5 mg/kg; format: functional; procedure, shortened: as §1
Rattus norvegicus [5] = assay: Antiinflammatory effect (oral administration) on rat paw edema model (carrageenan-induced paw edema) at 50 mg/kg; format: functional
Rattus norvegicus [6] = assay: Antiinflammatory effect (oral administration) on rat paw edema model (reversed passive Arthus reaction-induced paw edema) at 5 mg/kg; format: functional; procedure, shortened: as §1
Rattus norvegicus [7] = assay: Antiinflammatory effect (oral administration) on rat paw edema model (zymosan-induced paw edema) at 50 mg/kg; format: functional; procedure, shortened: as §2
Rattus norvegicus [8] = assay: Dose of the compound (oral administration) showing antiinflammatory effect on rat paw edema model (carrageenan-induced paw edema, CPE); format: functional
Rattus norvegicus [9] = assay: Oral dose required for antiinflammatory effect on zymosan induced rat paw edema.; format: functional; procedure, shortened: as §2
Rattus norvegicus [10] = assay: Antiinflammatory effect of the compound(oral administration) on rat paw edema model(carrageenan-induced paw edema) at 50 mg/kg; format: functional
Rattus norvegicus [11] = assay: Dose of the compound (oral administration) showing antiinflammatory effect on rat paw edema model (reversed passive Arthus reaction-induced paw edema, RPAR); format: functional; procedure, shortened: as §1
Rattus norvegicus [12] = assay: Antiinflammatory effect of the compound (oral administration) on rat paw edema model (reversed passive Arthus reaction-induced paw edema, RPAR); format: functional; procedure, shortened: as §1
Rattus norvegicus [13] = assay: Antiinflammatory effect of the compound(oral administration) on rat paw edema model(zymosan-induced paw edema) at 50 mg/kg; format: functional; procedure, shortened: as §2
Rattus norvegicus [14] = assay: Antiinflammatory effect (oral administration) on rat paw edema model (reversed passive Arthus reaction-induced paw edema) at 100 mg/kg; format: functional; procedure, shortened: as §1

SMILES | MLD (Mus musculus) [mg/kg] | inhibition in vivo at 50 mg/kg (Rattus norvegicus [1]) [%] | inhibition in vivo at 25 mg/kg (Rattus norvegicus [3]) [%] | inhibition in vivo at 5 mg/kg (Rattus norvegicus [4]) [%] | ED40 (Rattus norvegicus [8]) [mg/kg] | ED40 (Rattus norvegicus [9]) [mg/kg] | inhibition in vivo at 50 mg/kg (Rattus norvegicus [10]) [%] | ED50 (Rattus norvegicus [11]) [mg/kg] | other results
O=c1c2c(ncn2CCc2ccccc2)c2cccnc2n1-c1ccccc1 | > 300 | 2.2 | 25.7 |  |  |  |  |  | inhibition in vivo at 10 mg/kg (Rattus norvegicus [2]): 5.6%
O=c1c2c(ncn2Cc2ccccc2Cl)c2cccnc2n1-c1ccccc1 |  | 14.9 | 27.3 | 20.8 |  |  |  |  | 
CCN(CC)CCCn1cnc2c3cccnc3n(-c3ccccc3)c(=O)c21 |  | 7.2 | 17.4 | 11.1 |  |  |  |  | 
O=c1c2c(nc(-c3ccccc3)n2Cc2ccccc2)c2cccnc2n1-c1ccccc1 |  |  |  |  |  |  |  |  | inhibition in vivo at 50 mg/kg (Rattus norvegicus [5]): 0%; inhibition in vivo at 5 mg/kg (Rattus norvegicus [6]): 1.2%; inhibition in vivo at 50 mg/kg (Rattus norvegicus [7]): -4%
O=c1c2c(ncn2Cc2ccccc2)c2cccnc2n1-c1ccccc1 | > 300 |  | 68.3 | 79.7 | 5.3 | 0.37 | 63 | 0.47 | 
O=c1c2c(ncn2CCCN2CCOCC2)c2cccnc2n1-c1ccccc1 |  |  | 22.4 | -3.5 |  |  | 9.7 |  | 
CCn1cnc2c3cccnc3n(-c3ccccc3)c(=O)c21 | 100 |  | 77.5 |  | 13.9 | 1.6 | 58.2 | 1.9 | inhibition in vivo at 10 mg/kg (Rattus norvegicus [2]): 86.9%
Cn1cnc2c3cccnc3n(-c3ccccc3)c(=O)c21 | 100 |  |  | 45 |  |  | 40 |  | 
O=c1c2c(ncn2Cc2ccc(Cl)cc2)c2cccnc2n1-c1ccccc1 | > 300 | 21.3 | 42.8 | 15.1 |  | 20.3 |  |  | 
CC(C)n1cnc2c3cccnc3n(-c3ccccc3)c(=O)c21 | 200 | 43.1 | 62.4 | 13.3 |  | 12.7 |  |  | 
O=c1c2ncn(Cc3ccccc3)c2c2cccnc2n1-c1ccccc1 | > 300 |  | 4.7 | 1.5 |  |  |  |  | 
CC(c1ccccc1)n1cnc2c3cccnc3n(-c3ccccc3)c(=O)c21 (centres undefined) | > 300 | 3.5 | 1.6 | 14.9 |  |  |  |  | 
CC(C)Cn1cnc2c3cccnc3n(-c3ccccc3)c(=O)c21 | 300 |  | 69.7 | 61.8 | 9.1 | 0.19 | 57.4 | 0.97 | 
O=c1c2c(ncn2CCCO)c2cccnc2n1-c1ccccc1 | > 300 |  | 58.1 | 41.3 | 33.5 | 4.8 | 42.6 | 3.7 | 
CC(=O)OCCn1cnc2c3cccnc3n(-c3ccccc3)c(=O)c21 | > 300 |  | 41.6 |  | 40.3 | 19.4 | 42.2 |  | inhibition in vivo at 10 mg/kg (Rattus norvegicus [2]): 11.8%
O=C(O)Cn1cnc2c3cccnc3n(-c3ccccc3)c(=O)c21 |  | 10.8 | 5.1 | 3.3 |  |  |  |  | 
CCCCCCn1cnc2c3cccnc3n(-c3ccccc3)c(=O)c21 | > 300 |  | 33.5 | 51.1 |  |  | 35.2 | 4.9 | 
CC(C)n1cnc2c(=O)n(-c3ccccc3)c3ncccc3c21 | > 300 |  |  | 32 |  |  |  |  | 
C=CCn1cnc2c3cccnc3n(-c3ccccc3)c(=O)c21 | > 300 |  | 67.3 | 22.7 | 21.9 | 2.7 | 67.8 |  | 
Oc1c2ncnc-2c2cccnc2n1-c1ccccc1 | > 300 |  |  | 15.4 |  |  |  |  | 
Cc1ccc(C)c(Cn2cnc3c4cccnc4n(-c4ccccc4)c(=O)c32)c1 |  | 1.2 | 10.1 | -3.5 |  |  |  |  | 

SMILES | MLD (Mus musculus) [mg/kg] | inhibition in vivo at 50 mg/kg (Rattus norvegicus [1]) [%] | inhibition in vivo at 25 mg/kg (Rattus norvegicus [3]) [%] | inhibition in vivo at 5 mg/kg (Rattus norvegicus [4]) [%] | ED40 (Rattus norvegicus [8]) [mg/kg] | ED40 (Rattus norvegicus [9]) [mg/kg] | inhibition in vivo at 50 mg/kg (Rattus norvegicus [10]) [%] | ED50 (Rattus norvegicus [11]) [mg/kg] | other results
CCCn1cnc2c3cccnc3n(-c3ccccc3)c(=O)c21 | 200 |  | 61.2 |  | 15.9 | 1.3 | 57.3 | 2 | Inhibition (Rattus norvegicus [12]): 74.4%
Cc1cccc(Cn2cnc3c4cccnc4n(-c4ccccc4)c(=O)c32)c1 |  |  | 33.3 |  |  |  | 18.4 |  | inhibition in vivo at 10 mg/kg (Rattus norvegicus [2]): 33.5%
CCOCCn1cnc2c3cccnc3n(-c3ccccc3)c(=O)c21 | > 300 |  | 57.4 | 50.3 | 15.5 | 6 | 56.7 | 3.2 | 
O=c1c2c(ncn2C/C=C/c2ccccc2)c2cccnc2n1-c1ccccc1 | > 300 | 26.3 | 34.2 | 17.5 |  |  |  |  | 
COc1ccc(Cn2cnc3c4cccnc4n(-c4ccccc4)c(=O)c32)cc1 | > 300 | 37.8 | 66.9 | 59.2 |  | 0.93 |  | 2.3 | 
CC(=O)Cn1cnc2c3cccnc3n(-c3ccccc3)c(=O)c21 | > 200 |  | 53.7 | 57.7 | 40 | 3.9 | 41.3 | 4.5 | 
CCn1cnc2c(=O)n(-c3ccccc3)c3ncccc3c21 | > 300 |  | 13.5 | 3.5 |  |  |  |  | 
CCOC(=O)Cn1cnc2c3cccnc3n(-c3ccccc3)c(=O)c21 |  |  | 5 | 9.9 |  |  | 23.1 |  | 
CC(O)Cn1cnc2c3cccnc3n(-c3ccccc3)c(=O)c21 (centres undefined) | 300 |  | 74.7 | 61.8 | 7.8 | 4.5 | 48 | 1.9 | 
O=c1c2c(ncn2Cc2cccc(Br)c2)c2cccnc2n1-c1ccccc1 |  | 26.9 |  |  |  |  |  |  | inhibition in vivo at 10 mg/kg (Rattus norvegicus [2]): 17.2%
O=c1c2c(ncn2Cc2cccc([N+](=O)[O-])c2)c2cccnc2n1-c1ccccc1 |  | 33.1 | 35.7 | 43.9 |  |  |  |  | 
O=c1c2c(ncn2Cc2ccc([N+](=O)[O-])cc2)c2cccnc2n1-c1ccccc1 | > 300 | 35.9 | 45.6 | 22.2 |  | 3.5 |  |  | 
O=c1c2c(ncn2CC2CCCCC2)c2cccnc2n1-c1ccccc1 | > 300 | 34.7 | 49.8 |  |  | 11.8 |  | 5.7 | inhibition in vivo at 10 mg/kg (Rattus norvegicus [2]): 62.9%
COC(=O)c1ccc(Cn2cnc3c4cccnc4n(-c4ccccc4)c(=O)c32)cc1 |  |  |  | 9.2 |  |  | 8.7 |  | inhibition in vivo at 50 mg/kg (Rattus norvegicus [13]): 9.9%
CCCCn1cnc2c3cccnc3n(-c3ccccc3)c(=O)c21 | 300 |  | 55.5 | 49.9 | 15.4 | 2.1 | 45.8 | 4.8 | 
Cc1nc2c3cccnc3n(-c3ccccc3)c(=O)c2n1Cc1ccccc1 |  |  | 19.2 | 6.5 |  |  | 4.7 |  | 
Cc1ccc(Cn2cnc3c4cccnc4n(-c4ccccc4)c(=O)c32)cc1 | > 300 | 39.2 | 56.2 | 67.4 |  | 3.5 |  | 1.9 | 
COc1cccc(Cn2cnc3c4cccnc4n(-c4ccccc4)c(=O)c32)c1 |  | 13 | 43.5 |  |  |  |  |  | inhibition in vivo at 10 mg/kg (Rattus norvegicus [2]): 24%
C[C@]12C=CC(=O)C=C1CC[C@@H]1[C@@H]2[C@@H](O)C[C@@]2(C)[C@H]1CC[C@]2(O)C(=O)CO [PREDNISOLONE] | > 300 |  |  |  | 4.7 | 1.2 |  | 74.2 | 
NC(=O)N1C(=O)/C(=C(\O)c2cccs2)c2cc(Cl)ccc21 [TENIDAP] | > 300 |  |  |  | 14.8 | 41.2 |  |  | inhibition in vivo at 100 mg/kg (Rattus norvegicus [14]): 4.8%
